This is an account of results in ChEMBL document CHEMBL4043307, “Toward β-Secretase-1 Inhibitors with Improved Isoform Selectivity” (J Med Chem, 2018).

Molecules are shown by their SMILES. Activity calls are given as the source filed them. No cut-off for these calls is given here.

Data set [1] deals with T1, Beta-secretase 2 (Homo sapiens, UniProt Q9Y5Z0).
T1 sequence (Q9Y5Z0 whole entry): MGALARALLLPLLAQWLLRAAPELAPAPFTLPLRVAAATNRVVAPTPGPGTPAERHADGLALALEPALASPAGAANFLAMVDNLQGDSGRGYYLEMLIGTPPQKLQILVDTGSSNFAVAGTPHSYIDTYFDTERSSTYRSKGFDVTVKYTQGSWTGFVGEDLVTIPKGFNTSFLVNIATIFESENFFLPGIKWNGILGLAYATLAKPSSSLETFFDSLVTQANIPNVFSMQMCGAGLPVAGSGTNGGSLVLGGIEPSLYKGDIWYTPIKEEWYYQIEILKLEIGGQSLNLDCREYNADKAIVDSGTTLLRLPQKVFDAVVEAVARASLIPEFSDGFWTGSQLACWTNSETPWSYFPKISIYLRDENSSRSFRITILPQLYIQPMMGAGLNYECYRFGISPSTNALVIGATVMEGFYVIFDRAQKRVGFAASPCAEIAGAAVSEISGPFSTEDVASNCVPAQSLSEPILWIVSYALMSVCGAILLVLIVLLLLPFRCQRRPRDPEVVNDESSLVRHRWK
The data set can be described thus: Inhibition of BACE2 in human MNT1 cells assessed as increase in M-beta accumulation at 10 nM after 24 hrs by Western blot method. The class given is cell-based. The note with it: 0.01 µM. Put shortly:
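Human melanocyte MNT1 cells incubated with a range of inhibitor concentrations or vehicle (0.1% DMSO), then processed to detect parent PMEL (P1) and the proteolytically cleaved Mβ fragment. Mβ accumulation serves as the read-out of BACE2 inhibition.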

Data set [2] has as its target T1, Beta-secretase 2. The data set can be described thus: Inhibition of human BACE2 (1 to 473 residues) using CEVNLDAEFK as substrate preincubated for 10 mins followed by substrate addition measured after 6.5 hrs by TR-FRET assay. Put shortly: (§1)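 Biochemical protease assays on the human BACE1 or BACE2 enzyme. Both assays use the same fluorescently labelled peptide substrate, designed to span the BACE cleavage site of APP.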
(Time-resolved FRET reads energy transfer from a long-lived donor to a nearby acceptor.)

Data set [3] relates to Liver. The data set is described as follows: Intrinsic clearance in human liver microsomes at 1 uM after 30 mins by LC-MS/MS method. As to conditions: 0.5 h. The data set is classed as ADME, microsome.
The nature of data set [4]: Intrinsic clearance in rat hepatocytes assessed per million cells at 1 uM after 120 mins by LC-MS/MS method. The class given is ADME, cell-based, Hepatocyte. As to conditions: 2 h.
The nature of data set [5]: Apparent permeability across MDCK cells expressing MDR1 after 2 hrs by LC-MS/MS method. The class given is ADME, cell-based, Canis lupus familiaris. The note with it: dog.
Data set [6] is described as follows: Unbound brain-to-plasma concentration ratio in CD rat at 1 mg/kg, po as cassette dose after 2 hrs by LC-MS/MS method. The class given is ADME, organism-based. As to conditions: brain and plasma, read-out: K(p,uu,brain).
The nature of data set [7]: Unbound brain-to-plasma concentration ratio in CD rat at 5 mg/kg, po as cassette dose after 2 hrs by LC-MS/MS method. The note with it: brain and plasma, read-out: K(p,uu,brain). The data set is classed as ADME, organism-based.
In data set [8] the target is Cathepsin D (Homo sapiens) (UniProt P07339). The data set is described as follows: Inhibition of human cathepsin D up to 100 uM using MOCAc-Gly-Lys-Pro-Ile-Leu-Phe-Phe-Arg-Leu-Lys(Dnp)-D-Arg-NH2 as substrate after 10 mins by spectrophotometric method. As to conditions: tested as the 2H-labelled form.
Data set [9] has as its target Cathepsin S (Homo sapiens) (UniProt P25774). The data set can be described thus: Inhibition of full length recombinant human cathepsin S up to 100 uM using Z-Leu-Arg-AMC as substrate after 30 mins by spectrophotometric method. As to conditions: tested as the 2H-labelled form.
The target of data set [10] is T2, Renin (Homo sapiens) (UniProt P00797).
T2 sequence (whole entry): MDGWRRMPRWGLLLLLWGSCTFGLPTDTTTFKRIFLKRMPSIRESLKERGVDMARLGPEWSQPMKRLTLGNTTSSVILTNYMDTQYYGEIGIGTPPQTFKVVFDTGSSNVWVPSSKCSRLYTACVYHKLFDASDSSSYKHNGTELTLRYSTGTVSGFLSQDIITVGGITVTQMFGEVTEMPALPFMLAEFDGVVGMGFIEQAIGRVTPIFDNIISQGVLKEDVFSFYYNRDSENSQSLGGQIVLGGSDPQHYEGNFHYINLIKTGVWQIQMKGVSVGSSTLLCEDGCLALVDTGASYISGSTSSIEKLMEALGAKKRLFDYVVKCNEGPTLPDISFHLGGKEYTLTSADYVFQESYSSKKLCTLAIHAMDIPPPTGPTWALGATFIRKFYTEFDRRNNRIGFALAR
The data set is described as follows: Inhibition of full length recombinant human renin up to 100 uM using DABCYL-gamma-Abu-Ile-His-Pro-Phe-His-Leu-Val-Ile-His-Thr-EDANS as substrate after 60 mins by spectrophotometric method. The note with it: tested as the 2H-labelled form.

For data set [11], the species on record is Sus scrofa. The data set can be described thus: Inhibition of pig pepsin up to 100 uM using MOCAc-Ala-Pro-Ala-Lys-Phe-Phe-Arg-Leu-Lys(Dnp)-NH2 as substrate after 60 mins by spectrophotometric method. As to conditions: tested as the 2H-labelled form.
Data set [12] has as its system Mus musculus. The data set is described as follows: Reduction of amyloid beta-40 levels in C57BL/6 mouse plasma at 50 mg/kg, po after 1.5 to 16 hrs by immunoassay. The class given is functional, organism-based. The note with it: tested as the 2H-labelled form. Put shortly: (§2)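 PK/PD study in C57BL/6 mice given 50 mg/kg orally. Brain Aβ40 and Aβ42 and plasma Aβ40 levels were followed over time alongside free brain and plasma exposure, and compared with vehicle-treated controls.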

Data set [13] deals with Mus musculus. The data set is described as follows: Reduction of amyloid beta-40 levels in C57BL/6 mouse brain at 50 mg/kg, po after 1.5 to 16 hrs by immunoassay relative to vehicle-treated control. The data set is classed as functional, organism-based. The note with it: tested as the 2H-labelled form. Put shortly:
as §2

Data set [14] relates to Mus musculus. The data set can be described thus: Reduction of amyloid beta-42 levels in C57BL/6 mouse brain at 50 mg/kg, po after 1.5 to 16 hrs by immunoassay relative to vehicle-treated control. The data set is classed as functional, organism-based. The note with it: tested as the 2H-labelled form. Put shortly: as §2
In data set [15] the target is hERG (KCNH2) (Homo sapiens, UniProt Q12809). The data set is described as follows: Inhibition of human ERG at 11.1 uM relative to control.
Data set [16] addresses T3, Beta-secretase 1 (Homo sapiens, UniProt P56817). The data set can be described thus: Inhibition of human BACE1 (1 to 460 residues) fused with Fc domain of IgG1 expressed in HEK293 cells preincubated for 10 mins followed by substrate addition measured after 17 mins by TR-FRET assay. The class given is cell-based. Put shortly:
as §1

The target of data set [17] is T3, Beta-secretase 1. The data set can be described thus: Inhibition of BACE1 in human SH-SY5Y cells assessed as decrease in sAPP-beta release after 16 to 17 hrs. The class given is cell-based.
Data set [18] addresses Voltage-gated inwardly rectifying potassium channel KCNH2 (Homo sapiens, UniProt Q12809). The data set can be described thus: Inhibition of human ERG.
Data set [19] addresses T1, Beta-secretase 2. The data set can be described thus: Inhibition of BACE2 in human MNT1 cells assessed as increase in M-beta accumulation at 10 uM after 24 hrs by Western blot method. The class given is cell-based. Put shortly:
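Human melanocyte MNT1 cells incubated with a range of inhibitor concentrations or vehicle (0.1% DMSO). Cells then processed to detect parent PMEL (P1) and the proteolytically cleaved Mβ fragment. Mβ fragment accumulation serves as the read-out of BACE2 inhibition.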
On the technique in general: A western blot detects proteins with antibodies after separation by electrophoresis.

For data set [20], the system named is Mus musculus. The data set is described as follows: Reduction of amyloid beta-42 levels in C57BL/6 mouse brain at 50 mg/kg, po after 3 hrs by immunoassay relative to vehicle-treated control. The class given is functional. More on the design: scale not given: the % may be the effect or the level left. Put shortly:
as §2

For data set [21], the system named is Brain. The data set can be described thus: Fraction unbound in C57BL/6 mouse brain at 50 mg/kg, po after 3 hrs by LC-MS/MS analysis. The data set is classed as ADME, organism-based. The note with it: in vivo.

T3 sequence (P56817 whole entry, the tested form may be a part): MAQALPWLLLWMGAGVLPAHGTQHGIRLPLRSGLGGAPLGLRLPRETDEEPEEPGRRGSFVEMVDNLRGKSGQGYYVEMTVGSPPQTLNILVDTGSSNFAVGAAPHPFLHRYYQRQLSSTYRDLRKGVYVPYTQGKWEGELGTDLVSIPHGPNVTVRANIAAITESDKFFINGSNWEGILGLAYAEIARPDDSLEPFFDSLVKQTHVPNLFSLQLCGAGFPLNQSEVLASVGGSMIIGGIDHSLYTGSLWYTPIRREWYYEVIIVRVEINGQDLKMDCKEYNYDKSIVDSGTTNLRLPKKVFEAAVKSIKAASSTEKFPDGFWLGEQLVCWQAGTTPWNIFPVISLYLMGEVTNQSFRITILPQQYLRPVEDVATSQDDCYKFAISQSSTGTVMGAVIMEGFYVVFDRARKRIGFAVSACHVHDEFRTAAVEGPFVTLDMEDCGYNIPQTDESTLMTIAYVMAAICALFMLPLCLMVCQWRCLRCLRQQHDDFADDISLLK
Chain of Voltage-gated inwardly rectifying potassium channel KCNH2 (Q12809 whole entry): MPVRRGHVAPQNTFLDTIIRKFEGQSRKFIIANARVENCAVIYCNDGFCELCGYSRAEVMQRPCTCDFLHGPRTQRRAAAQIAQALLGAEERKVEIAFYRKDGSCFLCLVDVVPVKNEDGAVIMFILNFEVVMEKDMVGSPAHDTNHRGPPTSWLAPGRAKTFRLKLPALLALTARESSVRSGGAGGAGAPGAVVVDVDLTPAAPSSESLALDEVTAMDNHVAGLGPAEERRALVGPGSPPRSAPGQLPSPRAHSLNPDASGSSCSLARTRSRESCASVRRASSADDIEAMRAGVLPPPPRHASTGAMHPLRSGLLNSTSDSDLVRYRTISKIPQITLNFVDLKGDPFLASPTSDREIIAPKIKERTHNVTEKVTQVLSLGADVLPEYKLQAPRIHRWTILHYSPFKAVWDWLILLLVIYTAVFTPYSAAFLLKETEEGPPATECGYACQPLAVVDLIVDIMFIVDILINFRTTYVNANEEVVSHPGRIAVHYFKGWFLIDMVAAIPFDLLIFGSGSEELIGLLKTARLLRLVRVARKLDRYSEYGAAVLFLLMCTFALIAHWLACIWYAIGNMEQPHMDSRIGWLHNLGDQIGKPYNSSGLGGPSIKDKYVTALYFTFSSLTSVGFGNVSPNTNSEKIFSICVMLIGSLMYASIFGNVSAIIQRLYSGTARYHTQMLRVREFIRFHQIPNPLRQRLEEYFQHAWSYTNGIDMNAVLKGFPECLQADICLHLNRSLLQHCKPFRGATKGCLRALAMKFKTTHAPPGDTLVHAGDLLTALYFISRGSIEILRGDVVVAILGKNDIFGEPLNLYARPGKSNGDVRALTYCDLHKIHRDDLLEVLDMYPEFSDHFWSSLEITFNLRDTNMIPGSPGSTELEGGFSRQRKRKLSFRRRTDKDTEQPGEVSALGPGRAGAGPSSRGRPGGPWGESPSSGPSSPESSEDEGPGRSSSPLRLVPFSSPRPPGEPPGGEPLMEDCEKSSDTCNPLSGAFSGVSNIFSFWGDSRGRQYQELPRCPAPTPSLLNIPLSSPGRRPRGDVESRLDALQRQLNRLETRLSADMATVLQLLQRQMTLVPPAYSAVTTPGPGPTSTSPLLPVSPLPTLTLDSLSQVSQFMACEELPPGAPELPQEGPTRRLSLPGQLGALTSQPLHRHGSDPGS
Chain of hERG (KCNH2) (Q12809 whole entry, the tested form may be a part): as the sequence (Q12809 whole entry) above
Chain of Cathepsin S (Homo sapiens) (P25774 115-331 limits assumed): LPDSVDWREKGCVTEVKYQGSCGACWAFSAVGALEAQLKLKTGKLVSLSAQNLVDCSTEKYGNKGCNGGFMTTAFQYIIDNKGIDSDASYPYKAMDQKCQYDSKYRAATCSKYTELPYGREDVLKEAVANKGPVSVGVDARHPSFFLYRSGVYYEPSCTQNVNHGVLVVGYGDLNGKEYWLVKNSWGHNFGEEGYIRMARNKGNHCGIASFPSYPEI
Chain of Cathepsin D (Homo sapiens) (P07339 65-162 limits assumed): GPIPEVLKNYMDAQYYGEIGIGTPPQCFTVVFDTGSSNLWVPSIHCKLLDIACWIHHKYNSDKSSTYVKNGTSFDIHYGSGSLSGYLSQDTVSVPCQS
Chain of Cathepsin D (Homo sapiens) (P07339 169-412 limits assumed): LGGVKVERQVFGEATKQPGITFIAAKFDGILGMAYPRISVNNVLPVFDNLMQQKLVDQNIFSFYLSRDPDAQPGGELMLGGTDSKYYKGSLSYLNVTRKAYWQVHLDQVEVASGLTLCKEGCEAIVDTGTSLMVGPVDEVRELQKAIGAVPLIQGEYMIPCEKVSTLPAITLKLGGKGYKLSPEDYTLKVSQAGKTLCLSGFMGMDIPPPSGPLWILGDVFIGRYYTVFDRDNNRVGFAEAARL

Consider `NC1=N[C@@](c2cccc(-c3cncnc3)c2)(c2ccnc(C(F)F)c2)c2cccc(F)c21` [AZD-3839], for which the “inhibition (INH)” value in [1] was “Active”. In addition, in [2], the IC50 was 0.9 nM.
For the molecule `[2H]C1([2H])OC(N)=N[C@]12c1cc(-c3cncnc3)ccc1C[C@@]21C[C@@H](C)[C@H](OC)[C@@H](C)C1` (racemic), the results for the CLH in data set [3] and in [4] were 187 µL/min/mg and 137 µL/min/10^6 cells, respectively.
On to `CO[C@H]1CC[C@]2(CC1)Cc1ccc(-c3cc(Cl)cc(C#N)c3)cc1[C@@]21COC(N)=N1`, for which the permeability entry in [5] is given as “Impermeable”. For the same molecule, the CLH in data set [3] was determined as 11.1 µL/min/mg; in data set [4], 11.6 µL/min/10^6 cells. Besides, the Kp uu at 2 h in data set [6] amounted to 0.21.
As for `[2H]C1([2H])OC(N)=N[C@]12c1cc(-c3cc(C#N)cc(OC)c3)ccc1C[C@]21CC[C@@H](OC)CC1`, the CLH stood at 15.7 µL/min/mg in data set [3] and 25.1 µL/min/10^6 cells in data set [4]. In data set [7], the Kp uu at 2 h amounted to 0.27.
As for `[2H]C1([2H])OC(N)=N[C@]12c1cc(-c3cc(Cl)cc(C#N)c3)ccc1C[C@]21CC[C@@H](OC)CC1`, the CLH in data set [3] amounted to 11.5 µL/min/mg; in data set [4], 8.7 µL/min/10^6 cells. Moreover, the Kp uu at 2 h in [7] came out at 0.68.
On to `COc1cc(C#N)cc(-c2ccc3c(c2)[C@@]2(COC(N)=N2)[C@]2(CC[C@H](OC)CC2)C3)c1`, for which the CLH in data set [3] was determined as 13.9 µL/min/mg; in data set [4], 23.9 µL/min/10^6 cells. Moreover, the Kp uu at 2 h in [6] came out at 0.07.
Consider `CO[C@H]1CC[C@@]2(Cc3ccc(-c4cncnc4)cc3[C@@]23COC(N)=N3)C[C@@H]1C`, for which the inhibition result in [8], in [9], in data set [10] and in [11] was “inactive” throughout. Besides, the outcome in data set [12] was Active. The result in data set [13] and in data set [14] was inactive.
As for `[2H]C1([2H])OC(N)=N[C@]12c1cc(-c3cncnc3)ccc1C[C@]21CC[C@@H](OC)[C@H](CC)C1`, the CLH in data set [3] came out at 149 µL/min/mg; in [4] it was 138 µL/min/10^6 cells. Moreover, at 11.1 µM the inhibition in [15] was 15%.
Turning to `[2H]C1([2H])OC(N)=N[C@]12c1cc(-c3cccnc3)ccc1C[C@]21CC[C@@H](OC)CC1`, affinity in data set [16] was put at a Ki of 430 nM. Further, the concentration for half-maximal inhibition (IC50) in [17] amounted to 7 nM.
With `[2H]C1([2H])OC(N)=N[C@]12c1cc(-c3cncnc3)ccc1C[C@@]21CC[C@H](OC)[C@@H](C)C1`, the CLH came out at 47 µL/min/mg in data set [3] and 66 µL/min/10^6 cells in data set [4]. Also, the IC50 in data set [18] was more than 33000 nM. Also, the “inhibition (INH)” value in [19] is listed as “Active”. The same molecule had an Activity in [20] of 30%. Moreover, the “Drug uptake(free)” value in [21] stood at 50 nM.
For `[2H]C1([2H])OC(N)=N[C@]12c1cc(-c3cncnc3)ccc1C[C@]21CC[C@@H](OC)[C@H](C)C1`, the values for the CLH in data set [3] and in data set [4] were 52.4 µL/min/mg and 82 µL/min/10^6 cells, respectively. For the same molecule, in data set [18], the IC50 was more than 33000 nM.
For the molecule `[2H]C1([2H])OC(N)=N[C@]12c1cc(-c3cncnc3)ccc1C[C@@]21CC[C@H](OC)[C@@H](CC)C1`, the CLH in data set [3] came out at 153 µL/min/mg; in data set [4], 158 µL/min/10^6 cells. Moreover, at 11.1 µM the inhibition in data set [15] was 29%.
In the case of `[2H]C1([2H])OC(N)=N[C@]12c1cc(-c3cncnc3)ccc1C[C@]21CC[C@@H](OC)CC1`, in data set [16], affinity was put at a Ki of 134 nM. Also, in data set [17], the half-inhibitory concentration (IC50) stood at 7 nM.

The term IC50 denotes the concentration that gives 50% inhibition. In general, inhibition refers to how much of the control response was suppressed. One may read the Ki as the equilibrium dissociation constant of an inhibitor or competing ligand from its target.
